ChEMBL document CHEMBL1147446, “Antagonists of human CCR5 receptor containing 4-(pyrazolyl)piperidine side chains. Part 3: SAR studies on the benzylpyrazole segment” (Bioorg Med Chem Lett, 2004)

How the values were obtained:
[1] = molecular target: C-C chemokine receptor type 5 (Homo sapiens, UniProt P51681); experiment: Inhibitory concentration for displacement of [125I]-MIP-1 alpha from recombinant human CC chemokine receptor 5 (CCR5) expressed in CHO cell; format: cell-based
Outline: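 Competitive binding to CCR5 on CHO cell membranes, read as displacement of [125I]-labeled MIP-1α. IC50 values are means of triplicate determinations. Standard errors were normally <15% within an assay. Assay-to-assay variation was within ±2-fold, judged from a standard compound.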

HeLa [2] = experiment: Antiviral activities in a cell culture HIV-1 infectivity inhibition assay using HeLa cells; format: functional; conditions: Homo sapiens
in vivo [3] = conditions: rat
in vivo [4] = conditions: rat, plasma
in vivo [5] = conditions: rat; remark: listed apart in the source
HeLa [6] = experiment: Antiviral activities in a cell culture HIV-1 infectivity inhibition assay using HeLa cells plus 50% normal human serum; format: functional

C-C chemokine receptor type 5, sequence (P51681 whole entry): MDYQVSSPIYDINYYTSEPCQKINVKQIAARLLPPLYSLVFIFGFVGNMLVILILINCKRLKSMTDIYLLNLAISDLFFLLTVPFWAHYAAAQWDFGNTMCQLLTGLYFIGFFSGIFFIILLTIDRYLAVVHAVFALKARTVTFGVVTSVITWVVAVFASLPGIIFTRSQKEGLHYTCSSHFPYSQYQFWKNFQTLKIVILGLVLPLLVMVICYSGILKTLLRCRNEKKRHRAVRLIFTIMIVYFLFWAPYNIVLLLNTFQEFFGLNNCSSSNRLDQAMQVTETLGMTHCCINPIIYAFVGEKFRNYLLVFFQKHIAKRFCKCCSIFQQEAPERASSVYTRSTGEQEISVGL

Row | IC50 [1] [nM] | IC90 (HeLa [2]) [nM] | bioavailability (in vivo [3]) [%] | clearance (in vivo [4]) [mL/min/kg] | half-life (in vivo [5]) [min] | SMILES | IC90 (HeLa [6]) [nM]
1 | 0.3 | 0.4 | 9.2 | 1.6 | 84 | CC[C@H](C)[C@H](C(=O)O)N1C[C@H](CN2CCC(c3cc(Cc4ccc(C(C)(C)C)cc4)nn3CC)CC2)[C@@H](c2cccc(F)c2)C1 | 11
2 | 0.8 | 1.2 | – | – | – | CCn1nc(Cc2ccc(OC)c(C#N)c2)cc1C1CCN(C[C@H]2CN([C@@H](C(=O)O)C(C)C)C[C@@H]2c2cccc(F)c2)CC1 | 300
3 | 3.9 | 0.4 | – | – | – | CCn1nc(Cc2cccnc2)cc1C1CCN(C[C@H]2CN([C@@H](C(=O)O)C3CCCCC3)C[C@@H]2c2cccc(F)c2)CC1 | 33
4 | 1.2 | 1.2 | – | – | – | CCCOc1ccc(Cc2cc(C3CCN(C[C@H]4CN([C@@H](C(=O)O)[C@H](C)CC)C[C@@H]4c4cccc(F)c4)CC3)n(CC)n2)cc1 | 300
5 | 0.8 | 3.7 | – | – | – | CCCOc1ccc(Cc2cc(C3CCN(C[C@H]4CN([C@@H](C(=O)O)C(C)C)C[C@@H]4c4cccc(F)c4)CC3)n(CC)n2)cc1 | > 300
6 | 1.2 | < 0.14 | – | – | – | CC[C@H](C)[C@H](C(=O)O)N1C[C@H](CN2CCC(c3cc(Cc4cccc(OC)c4)nn3CC)CC2)[C@@H](c2cccc(F)c2)C1 | 100
7 | 0.6 | 1.2 | – | – | – | CCn1nc(Cc2ccc(O)cc2)cc1C1CCN(C[C@H]2CN([C@@H](C(=O)O)C(C)C)C[C@@H]2c2cccc(F)c2)CC1 | 33
8 | 0.4 | 1.2 | – | – | – | CC[C@H](C)[C@H](C(=O)O)N1C[C@H](CN2CCC(c3cc(Cc4ccc(Oc5ccccc5)cc4)nn3CC)CC2)[C@@H](c2cccc(F)c2)C1 | 100
9 | 0.9 | < 0.14 | – | – | – | CCn1nc(Cc2cc(F)cc(F)c2)cc1C1CCN(C[C@H]2CN([C@@H](C(=O)O)C3CCCCC3)C[C@@H]2c2cccc(F)c2)CC1 | 11
10 | 0.7 | 3.7 | – | – | – | CC[C@H](C)[C@H](C(=O)O)N1C[C@H](CN2CCC(c3cc(Cc4ccc(OCc5ccccc5)cc4)nn3CC)CC2)[C@@H](c2cccc(F)c2)C1 | 300
11 | 0.6 | < 0.14 | – | – | – | CCn1nc(Cc2ccc(C)cc2)cc1C1CCN(C[C@H]2CN([C@@H](C(=O)O)C(C)(C)C)C[C@@H]2c2cccc(F)c2)CC1 | 33
12 | 1.1 | < 0.14 | – | – | – | CCn1nc(Cc2ccc(OC)cc2)cc1C1CCN(C[C@H]2CN([C@@H](C(=O)O)C3CCCCC3)C[C@@H]2c2cccc(F)c2)CC1 | 33
13 | 0.5 | 3.7 | – | – | – | CC[C@@H](C)[C@H](C(=O)O)N1C[C@H](CN2CCC(c3cc(Cc4ccc(OCc5ccccc5)cc4)nn3CC)CC2)[C@@H](c2cccc(F)c2)C1 | 100
14 | 0.6 | < 0.14 | – | – | – | CC[C@@H](C)[C@H](C(=O)O)N1C[C@H](CN2CCC(c3cc(Cc4ccc(O)cc4)nn3CC)CC2)[C@@H](c2cccc(F)c2)C1 | 11
15 | 0.3 | < 0.14 | – | – | – | CC[C@H](C)[C@H](C(=O)O)N1C[C@H](CN2CCC(c3cc(Cc4ccc(OC(F)F)cc4)nn3CC)CC2)[C@@H](c2cccc(F)c2)C1 | 11
16 | 2.3 | 0.4 | – | – | – | CCn1nc(Cc2ccc(S(C)(=O)=O)cc2)cc1C1CCN(C[C@H]2CN([C@@H](C(=O)O)C3CCCCC3)C[C@@H]2c2cccc(F)c2)CC1 | 11
17 | 0.8 | < 0.14 | – | – | – | CCOc1cccc(Cc2cc(C3CCN(C[C@H]4CN([C@@H](C(=O)O)[C@H](C)CC)C[C@@H]4c4cccc(F)c4)CC3)n(CC)n2)c1 | > 300
18 | 2 | 11 | – | – | – | CCn1nc(Cc2ccc(OC(C)(C)C)cc2)cc1C1CCN(C[C@H]2CN([C@@H](C(=O)O)C(C)(C)C)C[C@@H]2c2cccc(F)c2)CC1 | 300
19 | 1.4 | 0.4 | – | – | – | CC[C@H](C)[C@H](C(=O)O)N1C[C@H](CN2CCC(c3cc(Cc4ccc(O)cc4)nn3CC)CC2)[C@@H](c2cccc(F)c2)C1 | 11
20 | 0.9 | 0.4 | – | – | – | CCn1nc(Cc2ccc(Cl)cc2)cc1C1CCN(C[C@H]2CN([C@@H](C(=O)O)C3CCCCC3)C[C@@H]2c2cccc(F)c2)CC1 | 100
21 | 1.3 | < 0.14 | – | – | – | CC[C@H](C)[C@H](C(=O)O)N1C[C@H](CN2CCC(c3cc(Cc4ccc(C#N)cc4)nn3CC)CC2)[C@@H](c2cccc(F)c2)C1 | 3.7
22 | 0.5 | 0.4 | – | – | – | CC[C@@H](C)[C@H](C(=O)O)N1C[C@H](CN2CCC(c3cc(Cc4ccc(C(F)(F)F)cc4)nn3CC)CC2)[C@@H](c2cccc(F)c2)C1 | 100
23 | 0.5 | 11 | – | – | – | CCn1nc(Cc2ccc(O)cc2)cc1C1CCN(C[C@H]2CN([C@@H](C(=O)O)C3CCCCC3)C[C@@H]2c2cccc(F)c2)CC1 | 33

Row | IC50 [1] [nM] | IC90 (HeLa [2]) [nM] | bioavailability (in vivo [3]) [%] | clearance (in vivo [4]) [mL/min/kg] | half-life (in vivo [5]) [min] | SMILES | IC90 (HeLa [6]) [nM]
24 | 0.5 | < 0.14 | – | – | – | CCn1nc(Cc2ccc(OC(F)F)cc2)cc1C1CCN(C[C@H]2CN([C@@H](C(=O)O)C(C)C)C[C@@H]2c2cccc(F)c2)CC1 | 100
25 | 1.1 | 0.4 | – | – | – | CCn1nc(Cc2ccc(O)cc2)cc1C1CCN(C[C@H]2CN([C@@H](C(=O)O)C(C)(C)C)C[C@@H]2c2cccc(F)c2)CC1 | 11
26 | 1.1 | < 0.14 | – | – | – | CCn1nc(Cc2ccc(S(=O)(=O)c3ccccc3)cc2)cc1C1CCN(C[C@H]2CN([C@@H](C(=O)O)C(C)(C)C)C[C@@H]2c2cccc(F)c2)CC1 | 3.7
27 | 2.2 | 11 | – | – | – | CCn1nc(Cc2ccccc2F)cc1C1CCN(C[C@H]2CN([C@@H](C(=O)O)C(C)C)C[C@@H]2c2cccc(F)c2)CC1 | > 300
28 | 3.2 | 100 | – | – | – | CCn1nc(Cc2cc(C(F)(F)F)cc(C(F)(F)F)c2)cc1C1CCN(C[C@H]2CN([C@@H](C(=O)O)C(C)C)C[C@@H]2c2cccc(F)c2)CC1 | > 300
29 | 1 | < 0.14 | – | – | – | CCn1nc(Cc2cccc(F)c2)cc1C1CCN(C[C@H]2CN([C@@H](C(=O)O)C3CCCCC3)C[C@@H]2c2cccc(F)c2)CC1 | 33
30 | 0.4 | < 0.14 | – | – | – | CCOc1ccc(Cc2cc(C3CCN(C[C@H]4CN([C@@H](C(=O)O)[C@H](C)CC)C[C@@H]4c4cccc(F)c4)CC3)n(CC)n2)cc1F | 33
31 | 1.7 | 3.7 | – | – | – | CCn1nc(Cc2cccc(C#N)c2)cc1C1CCN(C[C@H]2CN([C@@H](C(=O)O)C(C)C)C[C@@H]2c2cccc(F)c2)CC1 | 100
32 | 1.5 | 0.4 | – | – | – | CCn1nc(Cc2ccc(F)cc2F)cc1C1CCN(C[C@H]2CN([C@@H](C(=O)O)C3CCCCC3)C[C@@H]2c2cccc(F)c2)CC1 | 33
33 | 0.7 | < 0.14 | – | – | – | CCn1nc(Cc2ccc3c(c2)OCO3)cc1C1CCN(C[C@H]2CN([C@@H](C(=O)O)C(C)(C)C)C[C@@H]2c2cccc(F)c2)CC1 | 33
34 | 2.6 | 11 | – | – | – | CCn1nc(Cc2cc(F)cc(F)c2)cc1C1CCN(C[C@H]2CN([C@@H](C(=O)O)C(C)C)C[C@@H]2c2cccc(F)c2)CC1 | 300
35 | 2.6 | 0.4 | – | – | – | CC[C@@H](C)[C@H](C(=O)O)N1C[C@H](CN2CCC(c3cc(Cc4ccc(OC)c(OC)c4)nn3CC)CC2)[C@@H](c2cccc(F)c2)C1 | 33
36 | 1.3 | 3.7 | – | – | – | CCn1nc(Cc2ccc(Cl)cc2)cc1C1CCN(C[C@H]2CN([C@@H](C(=O)O)C(C)C)C[C@@H]2c2cccc(F)c2)CC1 | 300
37 | 0.7 | < 0.14 | – | – | – | CCOc1ccc(Cc2cc(C3CCN(C[C@H]4CN([C@@H](C(=O)O)[C@@H](C)CC)C[C@@H]4c4cccc(F)c4)CC3)n(CC)n2)cc1F | 11
38 | 0.5 | < 0.14 | – | – | – | CCn1nc(Cc2ccc(OC(F)F)cc2)cc1C1CCN(C[C@H]2CN([C@@H](C(=O)O)C(C)(C)C)C[C@@H]2c2cccc(F)c2)CC1 | 11
39 | 0.8 | 0.4 | – | – | – | CCCCOc1ccc(Cc2cc(C3CCN(C[C@H]4CN([C@@H](C(=O)O)C5CCCCC5)C[C@@H]4c4cccc(F)c4)CC3)n(CC)n2)cc1 | 33
40 | 2.7 | 3.7 | – | – | – | CC[C@@H](C)[C@H](C(=O)O)N1C[C@H](CN2CCC(c3cc(Cc4cccc(CN)c4)nn3CC)CC2)[C@@H](c2cccc(F)c2)C1 | 33
41 | 13.1 | 11 | – | – | – | CCn1nc(Cc2cccnc2)cc1C1CCN(C[C@H]2CN([C@@H](C(=O)O)C(C)C)C[C@@H]2c2cccc(F)c2)CC1 | 300
42 | 0.7 | 1.2 | – | – | – | CCCOc1ccc(Cc2cc(C3CCN(C[C@H]4CN([C@@H](C(=O)O)C5CCCCC5)C[C@@H]4c4cccc(F)c4)CC3)n(CC)n2)cc1 | 100
43 | 0.8 | 0.4 | – | – | – | CCCOc1ccc(Cc2cc(C3CCN(C[C@H]4CN([C@@H](C(=O)O)C(C)(C)C)C[C@@H]4c4cccc(F)c4)CC3)n(CC)n2)cc1 | 300
44 | 1.1 | 0.4 | – | – | – | CC[C@@H](C)[C@H](C(=O)O)N1C[C@H](CN2CCC(c3cc(Cc4ccc(S(=O)(=O)c5ccccc5)cc4)nn3CC)CC2)[C@@H](c2cccc(F)c2)C1 | 33
45 | 0.6 | 11 | – | – | – | CCn1nc(Cc2ccc(Oc3ccccc3)cc2)cc1C1CCN(C[C@H]2CN([C@@H](C(=O)O)C(C)C)C[C@@H]2c2cccc(F)c2)CC1 | > 300
46 | 0.6 | < 0.14 | – | – | – | CC[C@@H](C)[C@H](C(=O)O)N1C[C@H](CN2CCC(c3cc(Cc4ccc(OC(F)F)cc4)nn3CC)CC2)[C@@H](c2cccc(F)c2)C1 | 11
